Measurements taken from ChEMBL document CHEMBL1150418, “Discovery of potent furan piperazine sodium channel blockers for treatment of neuropathic pain” (Bioorg Med Chem, 2008).

Columns and labels:
[1] = biological target: Sodium channel protein type 2 subunit alpha (Homo sapiens, UniProt Q99250); test: Inhibition of human recombinant Nav1.2 channel expressed in HEK293 cells by whole cell voltage clamp technique; type: cell-based
Outline: (§1)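 HEK293 cells stably expressing recombinant human sodium channels, grown in high-glucose DMEM, 10% FBS, 2 mM sodium pyruvate, G418. Holding pre-pulse set at midpoint of steady-state inactivation for each subtype.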

Rattus norvegicus [2] = test: Analgesic activity in po dosed Sprague-Dawley rat assessed as attenuation of mechanical allodynia in chung model of neuropathic pain; type: functional
[3] = Volume of distribution at steady state in Sprague-Dawley rat at 10 mg/kg; type: ADME, organism-based; parameters: dose 10 mg/kg; settings: in vivo, read-out: Vdss
Outline: (§2)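 Rat pharmacokinetics after administration at 10 mg/kg in 10% DMSO/PEG400.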

[4] = Ratio of drug level in brain to plasma in Sprague-Dawley rat; type: ADME; settings: for Kp: Sprague-Dawley, brain and plasma
Rattus norvegicus [5] = test: Analgesic activity in po dosed Sprague-Dawley rat by edge test; type: functional
Outline: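 Balance test: rats placed on 0.5-cm-thick edges of a 40 × 40 × 36 cm plexiglass box, must pull up onto the edge and avoid falling; cut-off 2 min. Groups of at least six rats.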

[6] = Cmax in Sprague-Dawley rat at 10 mg/kg, po; type: ADME, organism-based; parameters: dose 10 mg/kg, route oral; settings: in vivo; outline: as §2
[7] = biological target: T1, Sodium channel protein type 10 subunit alpha (Homo sapiens, UniProt Q9Y5Y9); test: Inhibition of human recombinant Nav1.8 channel expressed in HEK293 cells by whole cell voltage clamp technique; type: cell-based
Outline: (§3)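 HEK293 cells stably expressing recombinant human sodium channels, grown in high-glucose DMEM, 10% FBS, 2 mM sodium pyruvate, G418. Whole-cell voltage clamp; pipettes 0.8–2.5 MΩ; internal (mM) 135 CsF, 10 CsCl, 5 EGTA, 5 NaCl, 10 HEPES, pH 7.3 with CsOH. Holding pre-pulse set at midpoint of steady-state inactivation for each subtype.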

[8] = biological target: Sodium channel protein type 5 subunit alpha (Homo sapiens, UniProt Q14524); test: Inhibition of human recombinant Nav1.5 channel expressed in HEK293 cells by whole cell voltage clamp technique; type: cell-based; outline: as §1
[9] = Plasma clearance in Sprague-Dawley rat at 10 mg/kg; type: ADME, organism-based; parameters: dose 10 mg/kg; outline: as §2
[10] = biological target: Sodium channel protein type 10 subunit alpha (Rattus norvegicus, UniProt Q62968); test: Blockade of Nav1.8 channel in rat dorsal root ganglion neurons assessed as inhibition of TTX-R current by whole cell patch clamp technique; type: tissue-based
Outline: (§4)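 Whole-cell voltage clamp of TTX-resistant currents in dissociated rat DRG neurons. Pipette (mM): CsF 135, NaCl 5, CsCl 10, EGTA 5, HEPES 10, pH 7.2. Bath (mM): NaCl 22, choline Cl 110, CaCl2 1.8, MgCl2 0.8, HEPES 10, glucose 5, pH 7.4. Inactivated-state protocol with pre-pulse at V1/2 (−40 mV). Mean ± SEM of two to six determinations.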

Rattus norvegicus [11] = test: Analgesic activity in po dosed Sprague-Dawley rat by rotarod test; type: functional
Outline: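 Accelerating rotorod: after 30-min acclimation, rats placed on 9-cm rod ramping 0–20 rpm over 60 s; latency to fall recorded, maximum 60 s; three training sessions per rat. Groups of at least six rats; mean ± SEM.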

[12] = Oral bioavailability in Sprague-Dawley rat at 10 mg/kg; type: ADME, organism-based; settings: in vivo; outline: as §2
Rattus norvegicus [13] = test: Effect on locomotor activity in po dosed Sprague-Dawley rat; type: functional
Outline: (§5)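 Open-field locomotor activity recorded with photobeam activity monitors during the light cycle; groups of at least six rats, mean ± SEM.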

Rattus norvegicus [14] = test: Cardiovascular effect in iv dosed Sprague-Dawley rat assessed as decrease in mean arterial blood pressure; type: functional, Artery; parameters: scale not given: the % may be the effect or the level left
Outline: (§6)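 Anesthetized rats: after a 30-min control period, blocker or vehicle (PEG-400) infused intravenously as five successive 30-min infusions at 1×, 3×, 10×, 30× and 100× of calculated therapeutic dose; blood sample and hematocrit taken after infusion; mean arterial pressure and heart rate monitored.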

Rattus norvegicus [15] = test: Effect on locomotor activity in Sprague-Dawley rat at 230 umol/kg; type: functional; outline: as §5
[16] = biological target: Sodium channel protein type 10 subunit alpha (Rattus norvegicus) (UniProt Q62968); test: Blockade of Nav1.8 channel in rat dorsal root ganglion neurons assessed as inhibition of TTX-R current at 0.1 uM by whole cell patch clamp technique; type: tissue-based; outline: as §4
[17] = biological target: T1, Sodium channel protein type 10 subunit alpha; test: Inhibition of human recombinant Nav1.8 channel expressed in HEK293 cells at 0.1 uM by whole cell voltage clamp technique; type: cell-based; outline: as §3
[18] = biological target: Sodium channel protein type 10 subunit alpha (Rattus norvegicus) (UniProt Q62968); test: Blockade of Nav1.8 channel in rat dorsal root ganglion neurons assessed as inhibition of TTX-R current at 0.03 uM by whole cell patch clamp technique; type: tissue-based
Outline: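 Dissociated rat DRG neurons; TTx-r currents recorded by whole-cell voltage clamp. Holding pre-pulse was set at the steady-state inactivation midpoint (V1/2 = −40 mV), giving an inactivated-state protocol. Pipette solution (mM): CsF 135, NaCl 5, CsCl 10, EGTA 5, HEPES 10, pH 7.2. Bath solution (mM): NaCl 22, choline Cl 110, CaCl2 1.8, MgCl2 0.8, HEPES 10, glucose 5, pH 7.4. Percent inhibition is the mean of 2–6 determinations ± SEM.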

Rattus norvegicus [19] = test: Cardiovascular effect in iv dosed Sprague-Dawley rat assessed as decrease in heart rate; type: functional; parameters: scale not given: the % may be the effect or the level left; outline: as §6
[20] = biological target: T1, Sodium channel protein type 10 subunit alpha; test: Inhibition of human recombinant Nav1.8 channel expressed in HEK293 cells at 0.03 uM by whole cell voltage clamp technique; type: cell-based; outline: as §3
[21] = biological target: T1, Sodium channel protein type 10 subunit alpha; test: Inhibition of human recombinant Nav1.8 channel expressed in HEK293 cells at 0.3 uM by whole cell voltage clamp technique; type: cell-based; outline: as §3
[22] = biological target: Sodium channel protein type 10 subunit alpha (Rattus norvegicus) (UniProt Q62968); test: Blockade of Nav1.8 channel in rat dorsal root ganglion neurons assessed as inhibition of TTX-R current at 1 uM by whole cell patch clamp technique; type: tissue-based; outline: as §4
Rattus norvegicus [23] = test: Effect on locomotor activity in ip dosed Sprague-Dawley rat
Rattus norvegicus [24] = test: Analgesic activity in ip dosed Sprague-Dawley rat assessed as attenuation of mechanical allodynia in chung model of neuropathic pain
Rattus norvegicus [25] = test: Analgesic activity in ip dosed Sprague-Dawley rat by rotarod test
[26] = biological target: T1, Sodium channel protein type 10 subunit alpha; test: Inhibition of human recombinant Nav1.8 channel expressed in HEK293 cells at 1 uM by whole cell voltage clamp technique; type: cell-based; outline: as §3
[27] = biological target: Sodium channel protein type 10 subunit alpha (Rattus norvegicus) (UniProt Q62968); test: Blockade of Nav1.8 channel in rat dorsal root ganglion neurons assessed as inhibition of TTX-R current at 10 uM by whole cell patch clamp technique; type: tissue-based; outline: as §4
[28] = biological target: Sodium channel protein type 10 subunit alpha (Mus musculus, UniProt Q6QIY3); test: Inhibition of mouse recombinant Nav1.8 channel expressed in HEK293 cells by isotopic efflux assay; type: cell-based
[29] = biological target: Sodium channel protein type 10 subunit alpha (Rattus norvegicus) (UniProt Q62968); test: Blockade of Nav1.8 channel in rat dorsal root ganglion neurons assessed as inhibition of TTX-R current at 0.3 uM by whole cell patch clamp technique; type: tissue-based; outline: as §4
[30] = biological target: 5-hydroxytryptamine receptor 1B (Homo sapiens) (UniProt P28222); test: Binding affinity to 5HT1B receptor at 10 uM
[31] = biological target: T2, 5-hydroxytryptamine receptor 1A (Homo sapiens) (UniProt P08908); test: Binding affinity to 5HT1A receptor at 10 uM
T2 sequence (whole entry): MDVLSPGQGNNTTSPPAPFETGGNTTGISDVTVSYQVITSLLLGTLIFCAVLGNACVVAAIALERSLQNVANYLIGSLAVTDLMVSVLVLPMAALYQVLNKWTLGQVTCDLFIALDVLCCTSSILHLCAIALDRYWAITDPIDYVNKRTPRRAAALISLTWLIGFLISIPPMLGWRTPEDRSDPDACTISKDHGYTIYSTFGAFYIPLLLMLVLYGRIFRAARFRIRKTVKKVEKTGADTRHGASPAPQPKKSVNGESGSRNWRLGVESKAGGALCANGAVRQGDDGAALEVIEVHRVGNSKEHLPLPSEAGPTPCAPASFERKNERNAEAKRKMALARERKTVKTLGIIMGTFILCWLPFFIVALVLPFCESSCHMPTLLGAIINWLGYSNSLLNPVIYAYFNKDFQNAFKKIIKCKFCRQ

Sequence of Sodium channel protein type 5 subunit alpha (Q14524 whole entry): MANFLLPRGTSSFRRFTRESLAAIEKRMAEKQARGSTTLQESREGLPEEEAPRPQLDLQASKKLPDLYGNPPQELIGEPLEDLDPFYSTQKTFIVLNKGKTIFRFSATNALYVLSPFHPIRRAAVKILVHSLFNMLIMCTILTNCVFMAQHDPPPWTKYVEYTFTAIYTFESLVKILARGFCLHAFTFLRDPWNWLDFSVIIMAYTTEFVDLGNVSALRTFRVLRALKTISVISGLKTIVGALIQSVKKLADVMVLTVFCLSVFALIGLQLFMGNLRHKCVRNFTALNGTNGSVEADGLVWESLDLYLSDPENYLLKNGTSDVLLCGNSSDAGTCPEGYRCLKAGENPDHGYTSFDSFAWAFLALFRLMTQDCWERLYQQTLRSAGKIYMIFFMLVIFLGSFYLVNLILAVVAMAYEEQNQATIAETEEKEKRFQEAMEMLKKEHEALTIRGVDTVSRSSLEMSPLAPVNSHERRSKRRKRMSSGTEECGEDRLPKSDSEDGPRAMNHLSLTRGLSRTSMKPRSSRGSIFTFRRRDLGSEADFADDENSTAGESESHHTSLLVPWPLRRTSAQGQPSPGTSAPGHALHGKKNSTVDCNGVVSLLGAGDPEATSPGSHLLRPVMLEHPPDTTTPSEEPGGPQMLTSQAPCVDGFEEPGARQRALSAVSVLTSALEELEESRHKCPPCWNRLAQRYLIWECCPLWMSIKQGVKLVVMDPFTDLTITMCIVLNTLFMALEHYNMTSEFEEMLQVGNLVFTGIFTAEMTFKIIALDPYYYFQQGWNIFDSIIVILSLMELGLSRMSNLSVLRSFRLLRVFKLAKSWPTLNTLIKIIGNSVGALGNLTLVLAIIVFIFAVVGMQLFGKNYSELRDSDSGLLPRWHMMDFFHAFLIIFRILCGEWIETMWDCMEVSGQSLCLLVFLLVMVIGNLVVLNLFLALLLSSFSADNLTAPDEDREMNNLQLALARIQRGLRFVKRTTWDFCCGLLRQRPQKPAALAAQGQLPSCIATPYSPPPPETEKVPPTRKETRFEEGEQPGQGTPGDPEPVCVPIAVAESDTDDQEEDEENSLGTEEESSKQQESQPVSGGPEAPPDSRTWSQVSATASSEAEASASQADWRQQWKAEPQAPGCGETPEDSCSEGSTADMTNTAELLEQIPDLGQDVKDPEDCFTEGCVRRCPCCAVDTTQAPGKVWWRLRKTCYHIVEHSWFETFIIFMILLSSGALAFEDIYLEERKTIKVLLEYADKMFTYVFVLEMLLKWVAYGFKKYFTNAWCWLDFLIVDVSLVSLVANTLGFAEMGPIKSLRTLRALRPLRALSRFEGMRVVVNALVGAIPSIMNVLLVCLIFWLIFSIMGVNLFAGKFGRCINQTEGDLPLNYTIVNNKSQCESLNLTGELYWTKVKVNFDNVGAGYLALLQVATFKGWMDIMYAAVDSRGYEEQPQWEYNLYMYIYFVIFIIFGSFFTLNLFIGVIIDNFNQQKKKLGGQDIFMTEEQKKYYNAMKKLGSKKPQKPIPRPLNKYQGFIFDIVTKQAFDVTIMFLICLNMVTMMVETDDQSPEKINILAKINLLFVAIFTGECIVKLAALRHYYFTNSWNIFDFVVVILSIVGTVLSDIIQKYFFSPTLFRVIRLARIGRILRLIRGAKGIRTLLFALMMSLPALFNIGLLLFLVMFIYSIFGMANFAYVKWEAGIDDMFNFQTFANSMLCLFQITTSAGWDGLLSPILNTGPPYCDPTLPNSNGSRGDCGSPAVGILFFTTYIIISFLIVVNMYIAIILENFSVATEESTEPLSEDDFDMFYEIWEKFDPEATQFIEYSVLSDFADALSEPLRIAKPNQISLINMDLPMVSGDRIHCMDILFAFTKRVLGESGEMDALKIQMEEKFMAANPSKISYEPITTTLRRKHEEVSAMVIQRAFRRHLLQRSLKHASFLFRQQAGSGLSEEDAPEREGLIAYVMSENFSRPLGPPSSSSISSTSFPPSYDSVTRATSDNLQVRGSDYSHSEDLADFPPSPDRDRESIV
Sequence of Sodium channel protein type 10 subunit alpha (Mus musculus, UniProt Q6QIY3) (Q6QIY3 whole entry): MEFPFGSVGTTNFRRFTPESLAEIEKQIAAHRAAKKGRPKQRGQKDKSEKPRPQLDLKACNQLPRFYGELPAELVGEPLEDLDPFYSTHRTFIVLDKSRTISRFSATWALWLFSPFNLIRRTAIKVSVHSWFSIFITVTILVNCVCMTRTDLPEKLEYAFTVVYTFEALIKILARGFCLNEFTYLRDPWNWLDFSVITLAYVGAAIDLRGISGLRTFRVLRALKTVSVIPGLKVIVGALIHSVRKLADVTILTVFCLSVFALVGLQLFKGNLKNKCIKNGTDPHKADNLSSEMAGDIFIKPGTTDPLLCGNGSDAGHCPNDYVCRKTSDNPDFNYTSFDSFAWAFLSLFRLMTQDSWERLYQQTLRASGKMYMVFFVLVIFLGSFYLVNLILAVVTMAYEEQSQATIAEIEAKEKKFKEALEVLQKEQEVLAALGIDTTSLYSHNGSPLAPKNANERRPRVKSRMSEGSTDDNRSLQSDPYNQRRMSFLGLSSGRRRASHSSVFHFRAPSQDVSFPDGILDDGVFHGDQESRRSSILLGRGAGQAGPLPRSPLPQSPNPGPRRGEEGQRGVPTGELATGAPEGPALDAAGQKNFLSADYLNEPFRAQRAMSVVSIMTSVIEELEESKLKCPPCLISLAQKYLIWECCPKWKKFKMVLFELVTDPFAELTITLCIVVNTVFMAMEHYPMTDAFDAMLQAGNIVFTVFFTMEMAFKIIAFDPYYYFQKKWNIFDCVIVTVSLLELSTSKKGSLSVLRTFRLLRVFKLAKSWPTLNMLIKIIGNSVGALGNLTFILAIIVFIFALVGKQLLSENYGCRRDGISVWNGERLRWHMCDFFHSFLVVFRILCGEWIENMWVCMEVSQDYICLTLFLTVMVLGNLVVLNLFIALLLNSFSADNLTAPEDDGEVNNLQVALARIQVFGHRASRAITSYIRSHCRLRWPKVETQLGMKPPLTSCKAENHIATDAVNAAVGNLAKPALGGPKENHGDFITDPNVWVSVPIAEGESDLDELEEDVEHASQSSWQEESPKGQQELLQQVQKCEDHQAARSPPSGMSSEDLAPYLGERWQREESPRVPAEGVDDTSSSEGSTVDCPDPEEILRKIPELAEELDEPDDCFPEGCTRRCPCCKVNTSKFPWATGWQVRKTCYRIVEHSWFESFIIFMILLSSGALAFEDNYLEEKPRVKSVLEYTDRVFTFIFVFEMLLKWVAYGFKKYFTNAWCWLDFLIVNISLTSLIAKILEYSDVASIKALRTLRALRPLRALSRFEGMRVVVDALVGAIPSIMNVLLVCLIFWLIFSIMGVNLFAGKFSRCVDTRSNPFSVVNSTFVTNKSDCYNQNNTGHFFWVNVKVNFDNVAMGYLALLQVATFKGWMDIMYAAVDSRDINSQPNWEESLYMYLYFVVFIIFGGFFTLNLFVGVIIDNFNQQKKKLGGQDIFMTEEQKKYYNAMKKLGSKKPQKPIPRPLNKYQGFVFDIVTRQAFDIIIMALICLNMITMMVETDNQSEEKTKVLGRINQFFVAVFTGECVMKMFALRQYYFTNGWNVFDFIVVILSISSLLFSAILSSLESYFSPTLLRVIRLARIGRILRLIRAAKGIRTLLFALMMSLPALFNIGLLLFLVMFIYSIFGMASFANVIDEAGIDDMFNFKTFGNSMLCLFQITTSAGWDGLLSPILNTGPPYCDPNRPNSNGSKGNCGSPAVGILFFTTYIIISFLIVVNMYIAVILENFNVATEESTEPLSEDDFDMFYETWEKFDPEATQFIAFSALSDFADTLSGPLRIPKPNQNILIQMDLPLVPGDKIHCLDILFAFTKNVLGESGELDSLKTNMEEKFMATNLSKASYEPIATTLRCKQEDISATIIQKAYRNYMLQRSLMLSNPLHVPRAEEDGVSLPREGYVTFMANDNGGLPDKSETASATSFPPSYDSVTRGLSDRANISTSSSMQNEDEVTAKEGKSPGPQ
Sequence of 5-hydroxytryptamine receptor 1B (Homo sapiens) (P28222 whole entry): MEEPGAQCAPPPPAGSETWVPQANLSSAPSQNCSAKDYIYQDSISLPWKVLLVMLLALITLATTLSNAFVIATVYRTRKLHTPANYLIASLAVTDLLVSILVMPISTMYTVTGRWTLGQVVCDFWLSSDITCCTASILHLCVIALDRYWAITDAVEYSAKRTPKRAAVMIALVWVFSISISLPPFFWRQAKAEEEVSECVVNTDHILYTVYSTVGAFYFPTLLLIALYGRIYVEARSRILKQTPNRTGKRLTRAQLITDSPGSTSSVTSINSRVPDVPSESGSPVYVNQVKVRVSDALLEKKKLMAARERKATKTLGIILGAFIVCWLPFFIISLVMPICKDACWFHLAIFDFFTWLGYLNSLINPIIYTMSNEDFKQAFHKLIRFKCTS

Nc1nnc(-c2cccc(Cl)c2Cl)c(N)n1 [LAMOTRIGINE]
IC50 [1]: 10000 nM
ED50 (Rattus norvegicus [2]): 47 µmol/kg
Vd [3]: 0.98 L/kg
Ratio ([4]; brain): 26
ED50 (Rattus norvegicus [5]): > 390 µmol/kg
Cmax [6]: 3500 ng/mL
IC50 [7]: 96000 nM
IC50 [8]: 62000 nM
clearance [9]: 1 mL/min/kg
IC50 [10]: 25000 nM
ED50 (Rattus norvegicus [11]): > 390 µmol/kg
bioavailability [12]: 79%
ED50 (Rattus norvegicus [13]): > 390 µmol/kg

CC(C)(C)c1ccc(-c2ccc(C(=O)N3CCN(C4CCCCC4)CC3)o2)cc1
Activity (Rattus norvegicus [14]): 11%
ED50 (Rattus norvegicus [2]): 4.7 µmol/kg
Activity (Rattus norvegicus [15]): 38%
inhibition [16]: 58%
Vd [3]: 13.4 L/kg
Kp [4]: 8
ED50 (Rattus norvegicus [5]): > 300 µmol/kg
Cmax [6]: 570 ng/mL
IC50 [7]: 30 nM
IC50 [8]: 100 nM
clearance [9]: 127 mL/min/kg
IC50 [10]: 90 nM
inhibition [17]: 81%
ED50 (Rattus norvegicus [11]): > 300 µmol/kg
bioavailability [12]: 7%
inhibition [18]: 20%
Activity (Rattus norvegicus [19]): 27%
inhibition [20]: 57%

CN1CCN(C(=O)c2ccc(-c3ccc(C(C)(C)C)cc3)o2)CC1
inhibition [21]: 32%
inhibition [22]: 55%

Cc1cccc(C)c1OCC(C)N (stereo not given) [MEXILETINE]
ED50 (Rattus norvegicus [23]): 45 µmol/kg
IC50 [1]: 2900 nM
ED50 (Rattus norvegicus [24]): 102 µmol/kg
ED50 (Rattus norvegicus [25]): > 140 µmol/kg
Kp [4]: 1.4
IC50 [7]: 56000 nM
IC50 [10]: 31000 nM

O=C(c1ccc(-c2ccc(Cl)cc2Cl)o1)N1CCN(C2CCCCC2)CC1
inhibition [21]: 12%

CC(C)(C)c1ccc(-c2ccc(C(=O)N3CCNCC3)o2)cc1
inhibition [26]: 85%
inhibition [27]: 86%
inhibition [17]: 44%

CN1CCC(NC(=O)c2ccc(-c3ccc(Cl)cc3)o2)CC1
IC50 [28]: 1900 nM
inhibition [29]: 51%

CN(C)CC(C)(C)CNC(=O)c1ccc(-c2ccc(Cl)cc2)o1
IC50 [28]: 2400 nM
inhibition [29]: 65%

O=C(c1ccc(-c2ccc(Cl)cc2)o1)N1CCNCC1
Activity [30]: 86%
IC50 [1]: 1100 nM
ED50 (Rattus norvegicus [2]): 24 µmol/kg
IC50 [28]: 2900 nM
Vd [3]: 24 L/kg
Kp [4]: 9
ED50 (Rattus norvegicus [5]): > 300 µmol/kg
Cmax [6]: 130 ng/mL
IC50 [7]: 280 nM
IC50 [8]: 4600 nM
inhibition [21]: 55%
clearance [9]: 350 mL/min/kg
IC50 [10]: 430 nM
inhibition [29]: 41%
ED50 (Rattus norvegicus [11]): > 300 µmol/kg
Activity [31]: 60%
bioavailability [12]: 42%
ED50 (Rattus norvegicus [13]): > 300 µmol/kg

O=C(c1ccc(-c2ccc(Cl)cc2)o1)N1CCN(c2cccc(C(F)(F)F)c2)CC1
IC50 [28]: 14000 nM

O=C(c1ccc(-c2ccc(Oc3ccccc3)cc2)o1)N1CCNCC1
inhibition [26]: 93%
inhibition [17]: 39%
inhibition [22]: 56%
